Published values pooled from the literature.
Each line is one published result; the experiments were not run side by side.
Target: Serine/threonine-protein kinase WNK2 (WNK2, Homo sapiens, UniProt Q9Y3S1)

Compound | test | conditions | measurement | value
CC(C)(O)[C@H]1CC[C@H](Nc2ccc3ncc(-c4cccc(C(F)(F)F)c4)n3n2)CC1 | enzyme activity, inhibitor | 1 µM | remaining activity | 86.2%
Nc1ncnc2occ(-c3ccc(NC(=O)Nc4cc(C(F)(F)F)ccc4F)cc3)c12 | cell-free assay, inhibitor | 20 µM | remaining signal | 65%
CNC(=O)c1cc(Oc2ccc(NC(=O)Nc3ccc(Cl)c(C(F)(F)F)c3)cc2)ccn1 | enzyme activity, inhibitor | 10 µM | inhibition | 13%
O=C1NC(=O)c2cc(Nc3ccc(F)cc3)c(Nc3ccc(F)cc3)cc21 | cell-free assay | 0.5 µM | remaining signal | 110%
COc1cc(Cl)c(C(=O)N[C@@H](CN[C@H]2CC[C@@H](N)CC2)Cc2ccc(C#N)cc2)cc1-c1ccc(CN[C@H](C)c2ccc(C)cc2)o1 | enzyme activity, inhibitor | 1 µM | remaining activity | 101%
O=C(Nc1cnn(-c2csc(C(=O)NC3COC3)c2)c1)Nc1ccccc1Cl | enzyme activity, inhibitor | 5 µM | remaining activity | 96.3%
Nc1cnc(N2CCc3cc(S(=O)(=O)Nc4c(F)cc(Cl)cc4F)cc(N4CCCC4=O)c32)nc1 | cell-free assay, competition with immobilised ligand | 1 µM | remaining binding | 100%
Cc1ccc(Nc2nccc(N(C)c3ccc4c(C)n(C)nc4c3)n2)cc1S(N)(=O)=O | enzyme activity, inhibitor | 10 µM | inhibition | 26%
CNC(=O)Nc1ccc2c(c1)[C@@]1(CC2)OC(=O)N(CC(=O)N(Cc2ccc(F)cc2)[C@@H](C)C(F)(F)F)C1=O | cell-free assay, competition with immobilised ligand | 1 µM | remaining binding | 59%
CC(C)(C)c1nc(-c2cccc(NS(=O)(=O)c3c(F)cccc3F)c2F)c(-c2ccnc(N)n2)s1 | enzyme activity, inhibitor, radiometric | 1 µM | remaining activity | 103%
CO[C@@H](C)c1c(Nc2ccc([C@@H](N(C)C(=O)C3CCS(=O)(=O)CC3)C(F)(F)F)cc2)cnc2cc(Cl)nn12 | cell-free assay, competition with immobilised ligand | 1 µM | remaining binding | 100%
CN1CC(Oc2cnc(C#N)cc2-c2ccn3nc(NC(=O)C4CC4)cc3c2)C1 | enzyme activity, inhibitor | 1 µM | inhibition | 8%
O=C(NC[C@@H]1[C@H]2CN(C(=O)OCc3cc(C(F)(F)F)cc(C(F)(F)F)c3)C[C@@H]12)c1ccc2[nH]nnc2c1 | cell-free assay, competition with immobilised ligand | 1 µM | remaining binding | 84%
CCN(CC)CCNC(=O)c1c(C)[nH]c(/C=C2\C(=O)Nc3ccc(F)cc32)c1C | enzyme activity, inhibitor | 10 µM | inhibition | 23%
O=C(Nc1cnc(Oc2ccc(F)cc2)nc1)N1CCc2ncccc2[C@@H]1c1ccc(F)cc1 | cell-free assay, competition with immobilised ligand | 1 µM | remaining binding | 79%
CN(c1nccc(-c2cnn3ncccc23)n1)C1CC1 | binding | 1 µM | remaining binding | 100%
COc1cccc(CNC(=O)c2nc3scc(COCc4ccc(C(=O)O)cc4)c3c(=O)[nH]2)c1 | cell-free assay, competition with immobilised ligand | 1 µM | remaining binding | 54.2%
O=C(Nc1cnn(-c2csc(C(=O)NC3COC3)c2)c1)Nc1c(F)cccc1Cl | enzyme activity, inhibitor | 5 µM | remaining activity | 91.9%
